Source: ChEMBL document CHEMBL1152609, “Synthesis and pharmacological exploitation of clioquinol-derived copper-binding apoptosis inducers triggering reactive oxygen species generation and MAPK pathway activation” (2009)
Blank lines part the entries; values can stand above or below the compound they belong to. The source made the active and inactive calls. The calls are words filed in the database; no cut-off is given here.

Columns and labels:
[1] = system: HeLa; experiment: Induction of apoptosis in human HeLa cells assessed as procaspase-3 activation at 3 uM after 24 hrs by Western blot; format: functional, cell-based
[2] = biological target: T1, MAP kinase p38 (Homo sapiens) (UniProt O15264+Q15759+Q16539+P53778); experiment: Activation of p38 phosphorylation in human HeLa cells at 3 uM in presence of 10 uM CuCl2 by Western blot; format: cell-based; details: TDE = time-dependent effect
How it was run: (§1)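 HeLa cells grown in DMEM with 10% FBS, 2 mM glutamine and penicillin/streptomycin at 37 °C, 5% CO₂. Treated cells were lysed and the extracts run on Western blot. Membranes were blocked overnight at 4 °C in TBST/5% non-fat milk. Probed with phospho- and total ERK1/2, p38 and JNK antibodies, then anti-mouse or anti-rabbit IgG (1:10,000, 1 h, RT), with ECL detection.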

[3] = system: HeLa; experiment: Induction of apoptosis in human HeLa cells assessed as accumulation at subG1 phase at 3 uM after 24 hrs using propidium iodide staining by flow cytometry; format: functional
How it was run: (§2)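 HeLa cells exposed 24 h to test agent; controls were 0.5% DMSO and untreated cells. Optional additions were CuCl₂ 10 μM, tempol 1 mM or z-VAD. Cells were fixed in 80% ethanol and held at −20 °C. They were then stained 30 min at room temperature in the dark with PI 0.08 mg/mL, 0.1% Triton X-100 and RNase A 0.2 mg/mL in PBS. Subdiploid (sub-G1) fraction was quantified by flow cytometry as % of all events.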

[4] = system: HeLa; experiment: Growth inhibition of human HeLa cells after 48 hrs by MTT assay in presence of 100 uM ZnCl2; format: functional
How it was run: (§3)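 Cells seeded at 5 × 10³/well and allowed 24 h to attach, then exposed to compound (DMSO stock) or vehicle for 48 h in 10% FBS DMEM at 37 °C, 5% CO₂. MTT (2 mg/mL in PBS) added for a further 2 h; formazan dissolved in DMSO and read at 570 nm. Inhibition = (1 − At/Ac) × 100. GI₅₀ interpolated from dose-response curves; mean ± SEM of 4–6 experiments; top concentration 40 μM.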

[5] = system: HeLa; experiment: Induction of apoptosis in human HeLa cells assessed as procaspase-9 activation at 10 uM after 24 hrs by Western blot; format: functional, cell-based
[6] = system: HeLa; experiment: Induction of apoptosis in human HeLa cells assessed as procaspase-9 activation at 3 uM after 24 hrs by Western blot; format: functional, cell-based
[7] = system: HeLa; experiment: Activation of ERK phosphorylation in human HeLa cells at 3 uM in presence of 10 uM CuCl2 by Western blot; format: cell-based; details: TDE = time-dependent effect; how it was run: as §1
[8] = system: HeLa; experiment: Induction of apoptosis in human HeLa cells assessed as PARP cleavage at 10 uM after 24 hrs by Western blot; format: functional, cell-based
[9] = system: HeLa; experiment: Induction of apoptosis in human HeLa cells assessed as procaspase-3 activation at 10 uM after 24 hrs by Western blot; format: functional, cell-based
[10] = Growth inhibition of human CE81T cells after 48 hrs by MTT assay in presence of 10% FBS supplemented DMEM medium; format: functional; how it was run: as §3
[11] = system: HeLa; experiment: Growth inhibition of human HeLa cells after 48 hrs by MTT assay in presence of 50 uM ZnCl2; format: functional; how it was run: as §3
[12] = system: HeLa; experiment: Induction of apoptosis in human HeLa cells assessed as accumulation at subG1 phase at 3 uM in presence of 10 uM CuCl2 after 24 hrs using propidium iodide staining by flow cytometry; format: functional; how it was run: as §2
[13] = system: HeLa; experiment: Activation of ERK phosphorylation in human HeLa cells at 3 uM in presence of 10 uM CuCl2 after 2 hrs by Western blot; format: cell-based; how it was run: as §1
[14] = Activation of JNK phosphorylation in human HeLa cells at 3 uM in presence of 10 uM CuCl2 after 2 hrs by Western blot; format: cell-based; how it was run: as §1
[15] = system: HeLa; experiment: Activation of ERK phosphorylation in human HeLa cells at 3 uM after 2 hrs by Western blot; format: cell-based; how it was run: as §1
[16] = Activation of JNK phosphorylation in human HeLa cells at 3 uM after 2 hrs by Western blot; format: cell-based; how it was run: as §1
[17] = system: HeLa; experiment: Growth inhibition of human HeLa cells after 48 hrs by MTT assay in presence of 1 uM CuCl2; format: functional; how it was run: as §3
[18] = system: HeLa; experiment: Stimulation of reactive oxygen species in human HeLa cells at 3 uM in presence of 5 uM CuCl2 after 1 hr by dihydroethidium dye based fluorescence assay; format: functional, cell-based
How it was run: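 HeLa cells grown in DMEM with 10% FBS, 2 mM glutamine, penicillin/streptomycin at 37 °C, 5% CO2. Compound given with CuCl2, with or without tempol 1 mM; 0.5% DMSO control, untreated blank. Dihydroethidium 5 µmol/L loaded 30 min, PBS wash, epifluorescence microscopy; four separate cultures, two to six coverslips each.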

[19] = biological target: T1, MAP kinase p38 (Homo sapiens); experiment: Activation of p38 phosphorylation in human HeLa cells at 3 uM in presence of 10 uM CuCl2 after 2 hrs by Western blot; format: cell-based; how it was run: as §1
[20] = Activation of JNK phosphorylation in human HeLa cells at 3 uM in presence of 10 uM CuCl2 and tempol after 2 hrs by Western blot; format: cell-based; how it was run: as §1
[21] = Activation of JNK phosphorylation in human HeLa cells at 3 uM in presence of 10 uM CuCl2 by Western blot; format: cell-based; details: TDE = time-dependent effect; how it was run: as §1
[22] = biological target: T1, MAP kinase p38 (Homo sapiens); experiment: Activation of p38 phosphorylation in human HeLa cells at 3 uM in presence of 10 uM CuCl2 and tempol after 2 hrs by Western blot; format: cell-based; how it was run: as §1
[23] = system: HeLa; experiment: Growth inhibition of human HeLa cells after 48 hrs by MTT assay in presence of 10 uM CuCl2; format: functional; how it was run: as §3
[24] = system: HeLa; experiment: Induction of apoptosis in human HeLa cells assessed as PARP cleavage at 3 uM after 24 hrs by Western blot; format: functional, cell-based
[25] = system: HeLa; experiment: Activation of ERK phosphorylation in human HeLa cells at 3 uM in presence of 10 uM CuCl2 and tempol after 2 hrs by Western blot; format: cell-based; how it was run: as §1
[26] = Growth inhibition of human SKHep cells after 48 hrs by MTT assay in presence of 10% FBS supplemented DMEM medium; format: functional; how it was run: as §3
[27] = system: HeLa; experiment: Growth inhibition of human HeLa cells after 48 hrs by MTT assay in presence of 50 uM CuCl2; format: functional; how it was run: as §3
[28] = system: HeLa; experiment: Induction of apoptosis in human HeLa cells assessed as accumulation at subG1 phase after 24 hrs by flow cytometry; format: functional, cell-based; how it was run: as §2
[29] = system: HeLa; experiment: Growth inhibition of human HeLa cells after 48 hrs by MTT assay in presence of 10% FBS supplemented DMEM medium; format: functional; how it was run: as §3
[30] = system: HeLa; experiment: Induction of apoptosis in human HeLa cells assessed as accumulation at subG1 phase at 3 uM in presence of 1 mM tempol after 24 hrs using propidium iodide staining by flow cytometry; format: functional; how it was run: as §2
[31] = biological target: T1, MAP kinase p38 (Homo sapiens); experiment: Activation of p38 phosphorylation in human HeLa cells at 3 uM after 2 hrs by Western blot; format: cell-based; how it was run: as §1
[32] = Growth inhibition of human BT-483 cells after 48 hrs by MTT assay in presence of 10% FBS supplemented DMEM medium; format: functional; details: BT-483, 48 h; how it was run: as §3
[33] = system: SKHep; experiment: Growth inhibition of human SKHep cells at 40 uM after 48 hrs by MTT assay in presence of 10% FBS supplemented DMEM medium; format: functional, cell-based; how it was run: as §3
[34] = system: CE81T; experiment: Growth inhibition of human CE81T cells at 40 uM after 48 hrs by MTT assay in presence of 10% FBS supplemented DMEM medium; format: functional, cell-based; how it was run: as §3
[35] = system: BT-483; experiment: Growth inhibition of human BT-483 cells at 40 uM after 48 hrs by MTT assay in presence of 10% FBS supplemented DMEM medium; format: functional, cell-based; how it was run: as §3

Activity [2]: tde
GI50 [4]: 7.3 µM
GI50 [11]: 7.5 µM
GI50 [17]: 2500 nM
Activity [19]: Active
Activity [22]: inactive
GI50 [23]: 310 nM
GI50 [27]: 270 nM
GI50 [29]: 6.8 µM
Activity [31]: inactive
SMILES: O=S(=O)(c1ccccc1)N1CCN(Cc2ccc3cccnc3c2O)CC1
Activity [1]: Active
Activity [3]: 7.91%
Activity [5]: Active
Activity [6]: Active
Activity [7]: tde
Activity [8]: Active
Activity [9]: Active
GI50 [10]: 5.6 µM
Activity [12]: 29.76%
Activity [13]: Active
Activity [14]: Active
Activity [15]: inactive
Activity [16]: inactive
Activity [18]: Active
Activity [20]: inactive
Activity [21]: tde
Activity [24]: Active
Activity [25]: inactive
GI50 [26]: 14.6 µM
Activity [28]: Dose-dependent effect
Activity [30]: 5.79%
GI50 [32]: 10.7 µM

GI50 [4]: 44.5 µM
GI50 [11]: 34 µM
GI50 [17]: 30700 nM
GI50 [33]: inactive
GI50 [23]: 22800 nM
GI50 [27]: 48800 nM
GI50 [29]: 25.5 µM
GI50 [35]: inactive
SMILES: Oc1c(CN2CCCCC2)ccc2ccccc12
GI50 [34]: inactive

GI50 [4]: 12.9 µM
GI50 [11]: 8.5 µM
GI50 [17]: 3000 nM
GI50 [23]: 580 nM
GI50 [27]: 350 nM
GI50 [29]: 14.5 µM
SMILES: Oc1c(CN2CCCCC2)ccc2cccnc12
GI50 [10]: 16.7 µM
Activity [18]: Active
GI50 [26]: 16.6 µM
GI50 [32]: 26.9 µM
